High-throughput results (PubChem)
Wee1 stabilizer = blocks degradation of human Wee1 kinase. reporter increase, % at 5 µM. AID 1321. P30291. actives 1.2% (n = 220,000). HeLa Luc-Wee1K328M stability, luciferase luminescence; 100% = proteasome inhibitor MG132 effect;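 active = activation above the mean of all tested compounds plus 3 SD, set per screening run, cut at about 8.8% in these data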;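 note: cells exposed to compound for 20 h before luminescence read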
Runt-SMMHC FRET = Runt domain-CBFb-SMMHC interaction inhibition; actives 0.74% (n = 220,000); Cerulean-Runt/Venus-CBFb-SMMHC FRET ratio 530/480, 1 h; inhibition, % at 20 µM;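 active = mean inhibition across duplicate retests at 20 µM reaching about 50%, limit read from the data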;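 note: inhibitors lower the FRET ratio by blocking Runt binding to CBFb-SMMHC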
Target sequence (Q01196 whole entry, looked up, the tested form may be a part): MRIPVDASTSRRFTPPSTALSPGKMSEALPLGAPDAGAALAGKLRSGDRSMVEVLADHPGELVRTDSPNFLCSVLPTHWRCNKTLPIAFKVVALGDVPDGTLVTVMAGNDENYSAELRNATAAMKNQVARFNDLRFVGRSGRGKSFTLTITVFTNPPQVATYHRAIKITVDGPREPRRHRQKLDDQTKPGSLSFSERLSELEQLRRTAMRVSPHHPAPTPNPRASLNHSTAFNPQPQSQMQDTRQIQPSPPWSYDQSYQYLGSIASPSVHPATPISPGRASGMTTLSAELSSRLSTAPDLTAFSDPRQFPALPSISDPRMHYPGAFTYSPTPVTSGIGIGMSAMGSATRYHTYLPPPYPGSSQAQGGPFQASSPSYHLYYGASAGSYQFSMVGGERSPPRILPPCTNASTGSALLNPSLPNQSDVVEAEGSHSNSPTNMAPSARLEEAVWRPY
Target sequence (Q13951 whole entry, looked up, the tested form may be a part): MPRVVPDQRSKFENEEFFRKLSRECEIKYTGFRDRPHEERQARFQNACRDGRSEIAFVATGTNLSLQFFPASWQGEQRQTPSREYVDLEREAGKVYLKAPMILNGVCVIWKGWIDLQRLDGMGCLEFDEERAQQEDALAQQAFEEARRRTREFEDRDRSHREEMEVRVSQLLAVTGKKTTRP
proKLK7 act = proKLK7 (human) activation, primary screen; purified proKLK7, EDANS-DABCYL substrate fluorescence; 100% is mature enzyme control, 0% vehicle; P49862; actives 0.9% (n = 370,000); activation, % at 7 µM;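 active = activation above the mean of all tested compounds plus 3 SD, computed per campaign excluding outliers beyond control limits, cut at about 13% in these data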
AI-2 QS modul = modulators of Vibrio harveyi AI-2 quorum sensing system. Vibrio harveyi JMH597 AI-2 luminescence/OD600 ratio, 9 h; stronger effect = lower value; strain lacks LuxN and CqsS sensors; 0 = neutral-control median. activity change, % at 7.5 µM. actives 0.4% (n = 300,000). AID 2094; in the data active = activity change below about -75%, passing the limit was not always enough; inconclusive = no clear call, values can overlap the other calls;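 note: luminescence divided by OD600 gain over 9 h not by final OD600 alone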
RanGTP-Impb inh = inhibitors of RanGTP-importin-beta interaction, primary screen, biochemical, FRET, CFP-Ran, YFP-importin-beta, homogeneous. cell-free CFP-Ran/YFP-importin-beta FRET ratio. actives 1.1% (n = 300,000). inhibition, % (concentration not given with the values);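 active = more than half of the replicate wells show a fall in the fluorescence ratio signal beyond about 16%, limit read from the data, passing the limit was not always enough; inconclusive = exactly half of the replicate wells pass the set limit; inactive = fewer than half of replicates pass the limit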
Runt-CBFb FRET = blocks binding of human RUNX1 Runt domain to CBFb; Q01196+Q13951; Cerulean-Runt/Venus-CBFb FRET ratio 530/480, 1 h; inhibition, % at 20 µM; actives 0.46% (n = 220,000);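 active = inhibition over about 50% at 20 µM in the single-dose screen, limit read from the data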
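test system = Cerulean-tagged RUNX1 Runt domain (FRET donor) fusion protein | reagent = Venus-CBFb binding partner, 100 nM | incubation = protein complex preformed 1 h, compound exposure 1 h, room temperature, dark | detection = FRET fluorescence | read-out basis = loss of energy transfer signal | controls = 5 µM unlabeled CBFb as full-inhibition high control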
YIC counter = counter-screen: alters YIC FRET probe signal; shares compounds with RanGTP-Impb inh; Purified YIC probe, intramolecular FRET ratio YFP/CFP; IC50, µM; actives 40% (n = 1,000); AID 435026;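 active = fitted half-maximal inhibitory concentration no more than tenfold above the top dose tested; inconclusive = flat fit with 30 to 70% activity, or poor fit; inactive = half-maximal concentration beyond tenfold above the top dose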
Hits are given with their value; - = inactive; ? = inconclusive; . = no result given. Hits are enriched below; roughly 2.9% of the tested compounds scored in any of these assays.

SMILES	Wee1 stabilizer	Runt-SMMHC FRET	proKLK7 act	AI-2 QS modul	RanGTP-Impb inh	Runt-CBFb FRET	YIC counter
NNC(=O)c1cc(S(=O)(=O)N2CCOCC2)c[nH]1	.	.	-	.	.	.	.
Cc1nnc(Sc2nc3c(c(=O)n(C)c(=O)n3C)n2Cc2ccccc2Cl)s1	-	.	-	-	17	.	-
Cc1ccc2nnnc(-c3ccccc3)c2c1	-	-	-	-	-	-	.
CC1(c2cccc(Br)c2)NC(=O)NC1=O (configuration not stated)	.	.	-	-	-	.	.
Cc1c(S(=O)(=O)N2CCCC(C(=O)O)C2)cnn1C (configuration not stated)	-	-	-	-	22	-	-
Oc1cccc(Nc2c3ccccc3nc3ccccc23)c1	.	.	-	-	50	.	-
CCCCCCC12C(=Cc3cc(C)ccc31)c1ccccc1C(CC(=O)NCc1ccccc1)N2C(=O)OC (configuration not stated)	.	.	-	.	.	.	.
CN(c1ccc(F)cc1)S(=O)(=O)c1ccc2[nH]cc(C(=O)O)c(=O)c2c1	-	-	-	.	.	-	.
O=C(CN1CC(=O)Oc2ccccc21)NCc1ccco1	-	-	-	-	19	-	-
O=C(CC1CCCC1)N[C@H](C(=O)N1CCC[C@H]1C(=O)NC1CCCC1)c1ccccc1	.	.	-	.	.	.	.
N#CC1=C(N)SC(N)=C(C#N)C1c1cccc(Oc2ccccc2)c1	-	78	-	-	24	-	-
O=C(Nc1nonc1NC(=O)c1cccs1)c1cccs1	-	-	-	-	21	-	-
Cc1cccc2cc(C#N)c(NCCCn3ccnc3)nc12	-	86	-	-	35	-	20
COc1ccc(C2(CNC(=O)c3ccc(OC)c([N+](=O)[O-])c3)CCCCC2)cc1OC	-	-	-	-	-	-	.
O=C(CCN(NC(=O)c1ccccc1)C1=NS(=O)(=O)c2ccccc21)NC1CCCCC1	-	-	-	-	-	-	.
NNC(=S)Nc1c(F)cc(F)cc1Br	-	-	-	-	-	-	.
COC(=O)Nc1ccc(NC(C)=O)cc1	-	-	-	-	17.3	-	-
CCC(C)OC(=O)C[N+](C)(C)CCOC1CC2CCC1(C)C2(C)C (configuration not stated)	-	-	-	-	22.4	-	-
Cc1ccc(C(=O)C(C)OC(=O)c2ccccc2[N+](=O)[O-])cc1 (configuration not stated)	-	-	-	-	-	-	.
CCOc1ccc(NC(=O)CC2C(=O)N(c3ccc(OC)c(Cl)c3)C(=S)N2C2CC2)cc1 (configuration not stated)	.	.	-	-	-	.	.
Cc1ccc(S(=O)(=O)N(C)Cc2ccc(C(=O)N/N=C3\CC(=O)CC(C)(C)C3)cc2)cc1	-	-	-	-	18.6	-	-
CCOC(=O)/C(C#N)=C/c1c(N2CCN(c3ccc(OC)cc3)CC2)nc2c(C)cccn2c1=O	.	.	-	-	20	.	-
O=C(Cn1cnc2ccccc2c1=O)N1CCCCC1	.	.	-	.	.	.	.
Cc1ccc2[nH]cc(CCNC(=O)C3CCCO3)c2c1 (configuration not stated)	.	.	-	-	-	.	.
O=C(NCCN1CCCCC1)Nc1cccc(C(F)(F)F)c1	.	.	-	-	-	.	.
SMILES	Wee1 stabilizer	Runt-SMMHC FRET	proKLK7 act	AI-2 QS modul	RanGTP-Impb inh	Runt-CBFb FRET	YIC counter
CC(=O)Nc1nc2n(n1)C(c1ccccc1)C=C(c1ccccc1)N2 (configuration not stated)	-	-	.	-	-	-	.
CC1CCCCN1C(=O)Cn1c(=O)oc2cc(S(=O)(=O)N3CCCC3)ccc21 (configuration not stated)	.	.	-	-	17	.	-
Cc1ccccc1N(CC(=O)NCc1ccccc1)C(=O)CCC(=O)Nc1nccs1	.	.	-	.	-	.	.
O=c1c2c([nH]c3ccccc13)CCCC2	-	-	-	-	-	-	.
CCCCNc1nnc(SCC(=O)c2c[nH]c3ccccc23)s1	-	-	-	-	-	-	.
CCOc1cc(C2C(C#N)=C(N)OC3=C2C(=O)CC(C)(C)C3)cc([N+](=O)[O-])c1O (configuration not stated)	-	-	-	-	-	-	.
